This is a sample that favours compounds with a hit; in the whole collection about 3.1% have one here.
HSF-1 act: increases HSF-1 driven luciferase reporter signal; activation, % at 9 µM; NIH3T3-HGL HSF-1 luciferase reporter, MG132, 8 h; 100% = twice DMSO control signal; 1.7% of 300,000 active;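 active = mean replicate activation of at least 50% with a set share of replicates each reaching 50%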;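 note: 0% = median of the neutral control wells and 100% = twice that signal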
HKDC1 inh: inhibitors of human hexokinase HKDC1. recombinant HKDC1, G6PDH/diaphorase resazurin coupled fluorescence. AID 493160. inhibition, % at 20 µM. 0.16% of 340,000 active. Q2TB90;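 active = inhibition above about 35% when tested at 20 µM, limit read from the data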;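 note: plate controls were DMSO wells with enzyme for no effect and DMSO wells lacking enzyme for full effect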
Target sequence (Q2TB90 whole entry, looked up): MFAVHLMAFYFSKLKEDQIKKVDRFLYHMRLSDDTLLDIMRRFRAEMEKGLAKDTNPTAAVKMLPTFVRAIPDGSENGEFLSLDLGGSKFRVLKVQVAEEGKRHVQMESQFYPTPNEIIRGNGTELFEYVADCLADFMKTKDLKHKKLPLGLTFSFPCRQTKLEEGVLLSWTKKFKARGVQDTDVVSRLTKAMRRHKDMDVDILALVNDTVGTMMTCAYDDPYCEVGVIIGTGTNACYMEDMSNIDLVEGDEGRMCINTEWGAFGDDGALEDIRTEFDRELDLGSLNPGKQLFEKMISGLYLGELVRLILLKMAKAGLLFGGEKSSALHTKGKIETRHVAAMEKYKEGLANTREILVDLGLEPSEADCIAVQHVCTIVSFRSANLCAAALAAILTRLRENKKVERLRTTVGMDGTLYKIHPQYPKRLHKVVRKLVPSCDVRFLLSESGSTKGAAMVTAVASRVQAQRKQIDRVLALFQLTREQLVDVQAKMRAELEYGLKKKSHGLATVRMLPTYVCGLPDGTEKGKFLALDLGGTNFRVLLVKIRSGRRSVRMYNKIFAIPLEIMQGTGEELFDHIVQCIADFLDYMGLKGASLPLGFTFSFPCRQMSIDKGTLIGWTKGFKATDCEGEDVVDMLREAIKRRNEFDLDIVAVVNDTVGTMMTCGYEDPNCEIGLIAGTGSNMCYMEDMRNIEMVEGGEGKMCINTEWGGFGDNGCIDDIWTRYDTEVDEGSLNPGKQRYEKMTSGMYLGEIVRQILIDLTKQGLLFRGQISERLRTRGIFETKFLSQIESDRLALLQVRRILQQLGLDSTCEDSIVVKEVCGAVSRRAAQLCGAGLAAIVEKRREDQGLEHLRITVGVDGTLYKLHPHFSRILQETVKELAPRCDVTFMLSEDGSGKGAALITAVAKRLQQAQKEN
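test system = in-house recombinant HK5 (HKDC1) enzyme | amount = HKDC1 at 5 µg/mL | control set = DMSO-enzyme wells negative, buffer-substituted wells positive | compound = one dose of 20 µM, 1% DMSO | schedule = reaction time 90 min, room temperature, protected from light | technique = resorufin fluorescence at 613 nm | reagent = glucose with 1 mM ATP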
HSF1 inhib: HSF1 inhibition. activity change, negative = inhibition, % at 7.5 µM (by protocol). NIH3T3-HGL HSE-luciferase, MG132-induced, luminescence 8 h; active compounds read low. AID 2098. 0.77% of 300,000 active;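 active = more than half of replicate wells show activity change below -50%, luminescence cut by over half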;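 note: luciferase reports HSF-1 transcriptional activity via heat shock element; 0% = median of DMSO wells and -100% = zero luminescence signal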
Tb hexokinase: blocks Trypanosoma brucei hexokinase 1 activity; recombinant TbHK1, G6PDH-coupled NADH A340; inhibition, % at 10 µM; 0.11% of 220,000 active; AID 1430;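 active = inhibition of 50% or more in the single-dose primary screen; inactive = inhibition below 50%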
Hsp70 act: switches on Hsp70 transcription. activation, % at 10 µM. AID 1203. 0.04% of 200,000 active. HeLa Hsp70 promoter luciferase reporter, luminescence; scaled: vehicle 0, proteasome-inhibitor control 100%;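 active = activation above the mean across all tested compounds plus 3 SD, cutoff set per campaign, cut at about 5.5% in these data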;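 note: 100% = MG132 at 30 µM as the positive control and 0% = DMSO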
HSP90 refold inh: inhibitors of HSP90 luciferase refolding in rabbit reticulocyte lysate | luciferase refolding luminescence, 3 h | inhibition, % at 5.6 µM | 0.91% of 290,000 active | AID 1789;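 active = inhibition above the screen-wide mean plus 3 SD, computed separately per campaign, cut at about 16% in these data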;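 note: 0% = DMSO wells and 100% = 60 µM geldanamycin wells; inhibitors lower the luminescence because luciferase stays unfolded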
HKDC1 act conf: HKDC1 (human) activation, single-dose confirmed; recombinant HKDC1, G6PDH/diaphorase resazurin fluorescence; active compounds read low; inhibition, % at 20 µM; shares compounds with HKDC1 inh; 14% of 740 active;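 active = inhibition at or below a set negative limit, negative inhibition meaning the enzyme was activated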
* hit, by the source's call.

How did O=C1C(C2=C(O)c3ccccc3C2=O)=Nc2ccccc21 do in these assays?
HSF-1 act: 8; HKDC1 inh: -242; HSF1 inhib: 9; Tb hexokinase: -2; Hsp70 act: 0; HSP90 refold inh: 0; HKDC1 act conf: -162*

Results for C/C(=C\C(=O)c1ccc(C)cc1)NCc1ccc(F)cc1 ?
HSF-1 act: 6; HKDC1 inh: 7; HSF1 inhib: 6; Tb hexokinase: -3; Hsp70 act: 0; HSP90 refold inh: 2

How did Cc1onc(C(=O)Nc2ccc(OC(F)(F)F)cc2)c1[N+](=O)[O-] do in these assays?
HSF-1 act: 1; HKDC1 inh: 79*; HSF1 inhib: 2; HSP90 refold inh: 0; HKDC1 act conf: -15

Results for O=C1NC(=S)S/C1=C\C=C\c1ccc([N+](=O)[O-])o1 ?
HKDC1 inh: 38*; Tb hexokinase: 19; HSP90 refold inh: 1; HKDC1 act conf: 19

Results for CC(=O)c1c(C)[nH]c(C(=O)N2CCN(c3ccccn3)CC2)c1C ?
HSF-1 act: -5; HKDC1 inh: -4; HSF1 inhib: -7; HSP90 refold inh: 1

What do the screens show for `COc1ccccc1NC(=O)C(C)N(C)Cc1ccc(Cl)s1` (configuration not stated)?
HSF-1 act: 0; HKDC1 inh: -2; HSF1 inhib: -3; HSP90 refold inh: 4

How did CC(=O)C[C@H](O)CC(=O)[C@@H]1OC(=O)CCCCCCc2ccccc21 do in these assays?
HKDC1 inh: -7

Results for O=C(O)c1ccc2c(=O)n(-c3ccccc3)c(=S)[nH]c2c1 ?
HSF-1 act: -8; HKDC1 inh: 84*; HSF1 inhib: -7; Tb hexokinase: -7; HSP90 refold inh: 4; HKDC1 act conf: -2

Results for Cc1ccc(C2(c3ccc(C)cc3)NC(=O)N(CC(N)=O)C2=O)cc1 ?
HSF-1 act: 17; HKDC1 inh: -3; HSF1 inhib: 1; HSP90 refold inh: 1

What do the screens show for `O=C1C(O)=CC(=C(c2ccccc2)c2ccccc2)c2ccccc21`?
HKDC1 inh: 78*; HKDC1 act conf: 18

Results for O=C(O)c1ccc(N2C(=O)/C(=C/c3ccc(-c4ccc([N+](=O)[O-])cc4)o3)C=C2c2ccccc2)cc1 ?
HSF-1 act: 21; HKDC1 inh: 43*; HSF1 inhib: 7; Tb hexokinase: 28; Hsp70 act: 1; HSP90 refold inh: 2; HKDC1 act conf: 1

Results for CC(C)c1nc2oc3c(NCC4CCCO4)ncnc3c2c2c1COC(C)(C)C2 (configuration not stated) ?
HSF-1 act: 5; HKDC1 inh: 40*; HSF1 inhib: -1; Tb hexokinase: -15; Hsp70 act: 0; HSP90 refold inh: 4; HKDC1 act conf: 63

How did Cc1ccc(C)c(S(=O)(=O)Nc2ccc(O)c3ccccc23)c1 do in these assays?
HSF-1 act: 14; HKDC1 inh: 48*; HSF1 inhib: 10; HSP90 refold inh: 0; HKDC1 act conf: 25

How did CC1CCCN(S(=O)(=O)c2ccc3[nH]c4c(c3c2)CCCC4)C1 (configuration not stated) do in these assays?
HSF-1 act: 16; HKDC1 inh: 8; HSF1 inhib: 3; HSP90 refold inh: -2

How did Cc1ccc(C(=O)/C=C/Nc2ccccc2C(N)=O)cc1 do in these assays?
HSF-1 act: 42; HKDC1 inh: 7; HSF1 inhib: 21; Tb hexokinase: -13; Hsp70 act: 0; HSP90 refold inh: 5

Results for CCCCN(C(=O)C1CCN(C(=O)c2ccccc2C)CC1)c1c(N)n(CC(C)C)c(=O)[nH]c1=O ?
HKDC1 inh: -2

Results for CCC(c1ccccc1)C(CC)c1cc(O)c(O)c(O)c1 (configuration not stated) ?
HKDC1 inh: 42*; HKDC1 act conf: 36

Results for Cc1ccc(C)c(-n2nnnc2Sc2nnnn2-c2ccccc2)c1 ?
HSF-1 act: 31; HKDC1 inh: 47*; HSF1 inhib: 43; Tb hexokinase: 1; Hsp70 act: 0; HSP90 refold inh: 4; HKDC1 act conf: 39

Results for Cc1ccc(N2C(=O)c3ccccc3C2=O)cc1 ?
HSF-1 act: 6; HKDC1 inh: 0; HSF1 inhib: 9; Tb hexokinase: -5; HSP90 refold inh: -1

Source: PubChem BioAssay
